The subject of one experiment is B16. Put plainly: Cytotoxicity against mouse B16 cells assessed as cell growth inhibition incubated for 72 hrs by MTT assay. It is filed as functional, cell-based. Particulars: B16, 72 h. Background: Formazan colour is commonly taken as a measure of viable cells.
The subject of the next experiment is HaCaT. Put plainly: Cytotoxicity against human HaCaT cells assessed as cell growth inhibition incubated for 72 hrs by MTT assay. The experiment is classed as functional, cell-based.
Experiment [1] is described as follows: Antioxidant activity assessed as DPPH radical scavenging activity after 5 mins by spectrophotometric analysis. It is filed as functional.
Experiment [2] can be described thus: Antioxidant activity after 5 mins by NBT assay. The experiment is classed as functional. The method in brief:
(§1)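 Nonenzymatic superoxide scavenging read in 96-well plates. Final mixture: NADH 78 μM, NBT 50 μM, PMS 10 μM, test compound at 350, 116, 39 and 13 μM. Reagents in 16 mM Tris-HCl pH 8, compounds in DMSO. After 5 min at room temperature, absorbance at 560 nm against a no-PMS blank. IC50 taken from steady-state percent inhibition per dilution. Ascorbic acid as positive control. Triplicates averaged.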

Experiment [3] is described as follows: Antioxidant activity assessed as superoxide anion radical scavenging activity after 5 mins by spectrophotometric analysis. The experiment is classed as functional. The method in brief: as §1
A short description of experiment [4]: Cytotoxicity against human Huh7D12 cells assessed as cell growth inhibition. The experiment is classed as functional, cell-based. Particulars: Huh-7D12.
Another experiment concerns Caco-2. Briefly: Cytotoxicity against human Caco2 cells assessed as cell growth inhibition. The experiment is classed as functional, cell-based.
For a further experiment, the system named is MDA-MB-231. Briefly: Cytotoxicity against human MDA-MB-231 cells assessed as cell growth inhibition. It is filed as functional, cell-based.
A further experiment concerns HCT-116. Put plainly: Cytotoxicity against human HCT116 cells assessed as cell growth inhibition. It is filed as functional, cell-based. The method in brief:
(§2)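 Inhibition of proliferation tested on a panel of human lines: Huh7D12 (differentiated hepatocellular carcinoma), Caco 2 (differentiating colorectal adenocarcinoma), MDA-MB-231 (breast carcinoma), HCT-116 (actively proliferating colorectal carcinoma), PC3 (prostate carcinoma) and NCI-H2 (lung carcinoma). Diploid skin fibroblasts served as the normal control line. Result reported as IC50.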

The subject of another experiment is PC-3. Briefly: Cytotoxicity against human PC3 cells assessed as cell growth inhibition. It is filed as functional, cell-based. The method in brief: as §2
Experiment [5] is described as follows: Cytotoxicity against human NCI-H2 cells assessed as cell growth inhibition. The experiment is classed as functional, cell-based. The method in brief: as §2
The subject of another experiment is Fibroblast. Briefly: Cytotoxicity against human Fibroblasts assessed as cell growth inhibition. It is filed as cell-based. The method in brief: as §2

From ChEMBL document CHEMBL4431303, “Minor Pyranonaphthoquinones from the Apothecia of the Lichen Ophioparma ventosa” (J Nat Prod, 2016) come the findings set out here.

pIC50: −log10 of the molar value. Values after ≈ are worked out from the molar mass of the structure shown. Active and inactive are the calls of the source. The calls are words filed in the database; no cut-off is given here.

The pIC50 is the IC50 on a negative log10 scale, so that one unit is a factor of ten. A word on the IC50: it is the concentration at which inhibition is half-maximal. For the compound `COC1=CC(=O)c2c(O)c3c(c(O)c2C1=O)[C@@H]1O[C@@H](C)C[C@@H]1OC3=O`, the pIC50 in the experiment with B16 is under 5.00; with HaCaT it was under 5.00; in [2] it was 4.30; in [3], 4.30. In experiment [1], the IC50 result is reported as “Not Active”.
Consider `COC1=CC(=O)c2c(O)c3c(c(O)c2C1=O)[C@@H](OC)[C@H](C)OC3=O`, for which the IC50 result in experiment [1] was “Not Active”. The compound also gave a pIC50 in experiment [2] of 5.21. In [3], the inhibition result is “Active”.
For the compound `COC1=CC(=O)c2c(O)c3c(c(O)c2C1=O)C[C@H](C)OC3=O`, the pIC50 with B16 is 5.62; with HaCaT, 4.85; in experiment [4] it was 5.52; in [2], 5.72; in the experiment on Caco-2, 5.40; in the experiment with MDA-MB-231, 5.00. Besides, the pIC50 is 5.59 with HCT-116, 5.40 with PC-3, 5.60 in [5] and 5.40 in the experiment on Fibroblast. Besides, in experiment [1], the IC50 is over 500 µg/mL. Besides, in experiment [3], the inhibition result is “Active”.
Regarding `O=C1O[C@H]([C@@H](O)CO)C(O)=C1O` [ASCORBIC ACID], the pIC50 in experiment [2] was 4.66. Moreover, in experiment [3], the inhibition result is “Active”.
As to `COc1cccc2c1C(=O)c1c(O)c3c(c(O)c1C2=O)C[C@@](O)(C(=O)CO)C[C@@H]3O[C@H]1C[C@H](N)[C@H](O)[C@H](C)O1` [DOXORUBICIN], the pIC50 in the experiment with B16 was 6.37; with HaCaT, 6.28; in experiment [4] it was 7.22; in the experiment with Caco-2, 7.52; in the experiment on MDA-MB-231 it was 7.52; in the experiment with HCT-116, 7.10. The pIC50 was 7.05 with PC-3, 7.40 in experiment [5] and 7.40 in the experiment on Fibroblast.
As for `O=C(O)c1cc(O)c(O)c(O)c1` [GALLIC ACID], the IC50 in experiment [1] stood at 7.2 µg/mL (≈ 42.3 µM).
For the compound `CC(=O)O[C@H]1C(=O)[C@@]2(C)[C@H]([C@H](OC(=O)c3ccccc3)[C@]3(O)C[C@H](OC(=O)[C@H](O)[C@@H](NC(=O)c4ccccc4)c4ccccc4)C(C)=C1C3(C)C)[C@]1(OC(C)=O)CO[C@@H]1C[C@@H]2O` [PACLITAXEL], the pIC50 is 8.10 in [4]; 7.85 in the experiment on Caco-2; 7.68 with MDA-MB-231; 8.52 in the experiment on HCT-116; 8.40 in the experiment on PC-3; 7.70 in experiment [5]. Further, the negative-log IC50 (pIC50) in the experiment on Fibroblast was under 6.60.
In the case of `CC[C@H](CO)Nc1nc(NCc2ccccc2)c2ncn(C(C)C)c2n1` [SELICICLIB], the pIC50 in experiment [5] is 4.74; with Fibroblast, 5.15.
Regarding `CC[C@]1(O)C[C@H]2CN(CCc3c([nH]c4ccccc34)[C@@](C(=O)OC)(c3cc4c(cc3OC)N(C=O)[C@H]3[C@@](O)(C(=O)OC)[C@H](OC(C)=O)[C@]5(CC)C=CCN6CC[C@]43[C@@H]65)C2)C1` [VINCRISTINE], the pIC50 in the experiment with B16 is 6.30; with HaCaT, 6.19.
